Assay results pooled from the literature.
Compare with care: the assays were run in different laboratories.
Tumor necrosis factor receptor superfamily member 9: Tumor necrosis factor receptor superfamily member 9 (Homo sapiens, UniProt Q07011)
PPARA: Peroxisome proliferator-activated receptor alpha (PPARA, Homo sapiens, UniProt Q07869)
CYP2D6: Cytochrome P450 2D6 (CYP2D6, Homo sapiens, UniProt P10635)
gag-pol integrase: Gag-Pol polyprotein, integrase (gag-pol, Human immunodeficiency virus 1, UniProt P12497)
Drd2: D(2) dopamine receptor (Drd2, Rattus norvegicus, UniProt P61169)

CCCC[C@@H]1NC(=O)[C@H](Cc2ccc(O)cc2)NC(=O)[C@@H]2CCCN2C(=O)[C@H](CC(=O)O)NC(=O)[C@H](C)NC(=O)[C@H](Cc2ccccc2)NC(=O)[C@@H]2CSCCC(=O)N3CN(CN(C3)C(=O)CCSC[C@H](NC(C)=O)C(=O)N[C@@H](CC(C)(C)C)C(=O)N[C@@H](CCC(=O)O)C(=O)N[C@@H](CCC(=O)O)C(=O)N[C@H](CCCCNC(=O)CCc3cn(CCOCCOCCOCCOCCOCCC(=O)N[C@H]4CSCCC(=O)N5CN6CN(C5)C(=O)CCSC[C@H](NC(=O)[C@@H](CC(=O)O)NC(=O)[C@H](Cc5cccc7ccccc57)NC(=O)[C@@H]5CCCN5C4=O)C(=O)N[C@@H](CCSC)C(=O)N[C@@H](CCCCNC(=N)N)C(=O)N[C@@H](CC(=O)O)C(=O)N[C@@H](Cc4c[nH]c5ccccc45)C(=O)N[C@@H](CO)C(=O)N[C@@H]([C@@H](C)O)C(=O)N4CCC[C@H]4C(=O)N4C[C@H](O)C[C@H]4C(=O)N[C@@H](Cc4c[nH]c5ccccc45)C(=O)N[C@H](C(N)=O)CSCCC6=O)nn3)C(=O)N3CCC[C@H]3C(=O)N[C@@H](Cc3ccc(O)cc3)C(=O)N2)C(=O)CCSC[C@@H](C(N)=O)NC1=O
Kd (Tumor necrosis factor receptor superfamily member 9; binding, SPR): 9.6 nM

O=C(O)C(F)(F)C(F)(F)C(F)(F)C(F)(F)C(F)(F)C(F)(F)C(F)(F)F
EC50 (PPARA; reporter gene, agonist, luciferase): 9500 nM

Cc1c(C2(c3ccc(C(F)(F)F)nc3)CC2)c[nH]c1C(=O)NC(C)c1nc[nH]n1 (stereo not shown)
IC50 (CYP2D6; enzyme activity, inhibitor; human, liver microsomes): 17000 nM

O=C(O)C(F)(F)C(F)(F)C(F)(F)C(F)(F)C(F)(F)C(F)(F)F
EC50 (PPARA; reporter gene, agonist, luciferase): 45000 nM

CC(C)C[C@H](NC(=O)[C@H](CCCCN)NC(=O)[C@@H]1CCCN1C(=O)[C@@H](N)CCCNC(=N)N)C(=O)N[C@@H](CCCCN)C(=O)O
Ki (Alpha-1B adrenergic receptor (ADRA1B, Homo sapiens, UniProt P35368); cell-free assay, radioligand): 2900 nM

[Cd+2]
Ki (Protein phosphatase 1A (PPM1A, Homo sapiens, UniProt P35813, D38V); enzyme activity, inhibitor, absorbance; pH 8): 470 nM

O=C(Cc1ccccc1)N[C@H](C(=O)O)[C@@H]1N=C(C(=O)O)C(CSC(C(=O)O)c2ccccc2)CS1 (stereo partly shown)
IC50 (Metallo-beta-lactamase VIM-2 (VIM-2, Escherichia coli, UniProt Q5U7L7); enzyme activity, inhibitor, absorbance): 65600 nM

Cc1cc(SCc2sc(-c3ccc(C(F)(F)F)c(F)c3)nc2C)ccc1OCC(=O)O
IC50 (PPARA; reporter gene, antagonist, luciferase): 37400 nM

CCCC[C@@H]1NC(=O)[C@H](Cc2ccc(O)cc2)NC(=O)[C@@H]2CCCN2C(=O)[C@H](CC(=O)O)NC(=O)[C@H](C)NC(=O)[C@H](Cc2ccccc2)NC(=O)[C@@H]2CSCCC(=O)N3CN(CN(C3)C(=O)CCSC[C@@H](C(=O)N[C@@H](C)C(N)=O)NC1=O)C(=O)CCSC[C@H](NC(C)=O)C(=O)N[C@@H](CC(C)(C)C)C(=O)N1CCC[C@H]1C(=O)N[C@@H](CCC(=O)O)C(=O)N[C@H](CCCCNC(=O)CCc1cn(CCOCCOCCOCCOCCOCCC(=O)N[C@H]3CSCCC(=O)N4CN5CN(C4)C(=O)CCSC[C@H](NC(=O)[C@@H](CCC(=O)O)NC(=O)[C@H](Cc4cccc6ccccc46)NC(=O)[C@@H]4CCCN4C3=O)C(=O)N[C@@H](CC(C)C)C(=O)N[C@@H](CCCCNC(=N)N)C(=O)N[C@@H](CC(=O)O)C(=O)N[C@@H](Cc3c[nH]c4ccccc34)C(=O)N[C@@H](CO)C(=O)N[C@@H]([C@@H](C)O)C(=O)N3CCC[C@H]3C(=O)N3C[C@H](O)C[C@H]3C(=O)N[C@@H](Cc3c[nH]c4ccccc34)C(=O)N[C@H](C(N)=O)CSCCC5=O)nn1)C(=O)N1CCC[C@H]1C(=O)N[C@@H](Cc1ccc(O)cc1)C(=O)N2
Kd (Tumor necrosis factor receptor superfamily member 9; binding, SPR): 8.4 nM

CC(=O)N[C@@H](CC(C)C)C(=O)N[C@@H](CC(C)C)C(=O)N[C@@H](CC(C)C)C(=O)N[C@@H](CCCN=C(N)N)C(=O)N[C@H](C(=O)N[C@@H](CCCCN)C(=O)N[C@@H](CCCN=C(N)N)C(N)=O)C(C)C
Ki (Neuroendocrine convertase 2 (Homo sapiens, UniProt P16519); enzyme activity, inhibitor): 500 nM

O=C(O)[C@H](Cc1ccccc1)NC(=O)C1(c2ccc3ccccc3c2)CCN(Cc2ccccc2)CC1
IC50 (gag-pol integrase; enzyme activity, inhibitor, TR-FRET): 353000 nM

O=C(O)c1cc[c]([Hg][Cl])cc1
IC50 (Beta-lactamase TEM (bla, Escherichia coli, UniProt P62593); enzyme activity, inhibitor): > 30000 nM

O=C(O)[C@H](Cc1ccc2ccccc2c1)NC(=O)C1(c2ccc3ccccc3c2)CCN(CCC(F)(F)F)CC1
IC50 (gag-pol integrase; enzyme activity, inhibitor, TR-FRET): 180000 nM

CC(C)C[C@H](NC(=O)[C@H](Cc1ccccc1)NC(=O)[C@H](Cc1ccc(O)cc1)NC(=O)CNC(=O)[C@H](CCCCN)NC(=O)[C@H](CO)NC(=O)[C@H](CCC(N)=O)NC(=O)CNC(=O)[C@@H](NC(=O)[C@H](CO)NC(=O)[C@@H]1CCCN1C(=O)[C@H](CO)NC(=O)[C@H](CCC(N)=O)NC(=O)[C@H](Cc1ccc(O)cc1)NC(=O)[C@H](CCC(=O)O)NC(=O)[C@H](C)NC(=O)[C@H](CCCCN)NC(=O)[C@@H](N)Cc1ccccc1)C(C)C)C(=O)N[C@@H](Cc1ccccc1)C(=O)N[C@@H](CCCNC(=N)N)C(=O)N1CCC[C@H]1C(=O)N[C@@H](CCCNC(=N)N)C(=O)N[C@@H](CC(N)=O)C(N)=O
EC50 (Neuromedin-U receptor 2 (NMUR2, Homo sapiens, UniProt Q9GZQ4); inositol phosphate, agonist): 0.24 nM

O=C(O)CCC(c1ccccc1)(c1ccccc1)c1ccccc1
IC50 (Kinesin-like protein KIF11 (KIF11, Homo sapiens, UniProt P52732); ATPase activity, inhibitor): > 28000 nM

Clc1ccc(N2CCN(Cc3c[nH]c4ncccc34)CC2)cc1
Ki (Drd2; ligand displacement, radioligand; cell membranes): 656 nM

O=S(=O)(O)C(F)(F)C(F)(F)C(F)(F)C(F)(F)C(F)(F)C(F)(F)C(F)(F)C(F)(F)F
EC50 (PPARA; reporter gene, agonist, luciferase): 24000 nM

CCCC[C@@H]1NC(=O)[C@H](Cc2ccc(O)cc2)NC(=O)[C@@H]2CCCN2C(=O)[C@H](CC(N)=O)NC(=O)[C@H](C)NC(=O)[C@H](Cc2ccccc2)NC(=O)[C@@H]2CSCCC(=O)N3CN(CN(C3)C(=O)CCSC[C@H](NC(C)=O)C(=O)N[C@@H](CC(C)(C)C)C(=O)N3CCC[C@H]3C(=O)N[C@@H](CCC(=O)O)C(=O)N[C@H](CCCCNC(=O)CCc3cn(CCOCCOCCOCCOCCOCCC(=O)N[C@H]4CSCCC(=O)N5CN6CN(C5)C(=O)CCSC[C@H](NC(=O)[C@@H](CC(=O)O)NC(=O)[C@H](Cc5cccc7ccccc57)NC(=O)[C@@H]5CCCN5C4=O)C(=O)N[C@@H](CCSC)C(=O)N[C@@H](CCCCNC(=N)N)C(=O)N[C@@H](CC(=O)O)C(=O)N[C@@H](Cc4c[nH]c5ccccc45)C(=O)N[C@@H](CO)C(=O)N[C@@H]([C@@H](C)O)C(=O)N4CCC[C@H]4C(=O)N4C[C@H](O)C[C@H]4C(=O)N[C@@H](Cc4c[nH]c5ccccc45)C(=O)N[C@H](C(N)=O)CSCCC6=O)nn3)C(=O)N3CCC[C@H]3C(=O)N[C@@H](Cc3ccc(O)cc3)C(=O)N2)C(=O)CCSC[C@@H](C(N)=O)NC1=O
Kd (Tumor necrosis factor receptor superfamily member 9; binding, SPR): 878 nM

O=C(O)[C@H](Cc1ccccc1)NC(=O)C1(c2ccc(-c3ccccc3)cc2)CCN(CCC(F)(F)F)CC1
IC50 (gag-pol integrase; enzyme activity, inhibitor, TR-FRET): 263000 nM

Cc1c(C2(c3ccc(C(F)(F)F)nc3)CC2)c[nH]c1C(=O)NC(C)c1c[nH]cn1 (stereo not shown)
IC50 (CYP2D6; enzyme activity, inhibitor; human, liver microsomes): 320 nM

CCCC[C@@H]1NC(=O)[C@H](Cc2ccc(O)cc2)NC(=O)[C@@H]2CCCN2C(=O)[C@H](CC(=O)O)NC(=O)[C@H](C)NC(=O)[C@H](Cc2ccccc2)NC(=O)[C@@H]2CSCCC(=O)N3CN(CN(C3)C(=O)CCSC[C@@H](C(=O)N[C@@H](CNC(=O)CCOCCOCCOCCOCCOCCn3cc(CCC(=O)N[C@H]4CSCCC(=O)N5CN6CN(C5)C(=O)CCSC[C@H](NC(=O)[C@@H](CC(=O)O)NC(=O)[C@H](Cc5cccc7ccccc57)NC(=O)[C@@H]5CCCN5C4=O)C(=O)N[C@@H](CCSC)C(=O)N[C@@H](CCCCNC(=N)N)C(=O)N[C@@H](CC(=O)O)C(=O)N[C@@H](Cc4c[nH]c5ccccc45)C(=O)N[C@@H](CO)C(=O)N[C@@H]([C@@H](C)O)C(=O)N4CCC[C@H]4C(=O)N4C[C@H](O)C[C@H]4C(=O)N[C@@H](Cc4c[nH]c5ccccc45)C(=O)N[C@H](C(N)=O)CSCCC6=O)nn3)C(N)=O)NC1=O)C(=O)CCSC[C@H](NC(C)=O)C(=O)N[C@@H](CC(C)(C)C)C(=O)N1CCC[C@H]1C(=O)N[C@@H](CCC(=O)O)C(=O)N[C@H](C)C(=O)N1CCC[C@H]1C(=O)N[C@@H](Cc1ccc(O)cc1)C(=O)N2
Kd (Tumor necrosis factor receptor superfamily member 9; binding, SPR): 3.4 nM

CC(C)Oc1cccnc1N(C)C1CCN(Cc2ccc(I)cc2)CC1
Ki (Drd2; ligand displacement, radioligand; cell membranes): 85 nM
